From ChEMBL document CHEMBL1781924, “Inhibitors of the NF-kappaB activation pathway from Cryptocarya rugulosa” (J Nat Prod, 2009)
Active and inactive are the calls of the source. The rule behind the calls is not given here.

Experiments:
KB = assay: Cytotoxicity against human KB cells; format: functional, cell-based
K562 [1] = assay: Cytotoxicity against doxorubicin-resistant human K562 cells; format: functional, cell-based
OCI-Ly3 [2] = assay: Induction of IkappaB in human OCI-LY3 cells assessed as fold increase in luciferase reporter gene at 16 uM; format: functional, cell-based
K562 [3] = assay: Cytotoxicity against human K562 cells; format: functional, cell-based
OCI-Ly3 [4] = assay: Induction of IkappaB in human OCI-LY3 cells assessed as fold increase in luciferase reporter gene; format: functional, cell-based
OCI-Ly3 [5] = assay: Induction of IkappaB in human OCI-LY3 cells assessed as fold increase in luciferase reporter gene after 10 hrs; format: functional, cell-based; details: TDE = time-dependent effect
[6] = target: T1, Inhibitor of nuclear factor kappa-B kinase subunit beta (Homo sapiens) (UniProt O14920); assay: Inhibition of IKK-beta in human OCI-LY19 cells assessed as decrease in renilla values at 10 ug/ml after 2.5 to 10 hrs by IkB-photinus/Renilla assay; format: cell-based
T1 sequence (whole entry): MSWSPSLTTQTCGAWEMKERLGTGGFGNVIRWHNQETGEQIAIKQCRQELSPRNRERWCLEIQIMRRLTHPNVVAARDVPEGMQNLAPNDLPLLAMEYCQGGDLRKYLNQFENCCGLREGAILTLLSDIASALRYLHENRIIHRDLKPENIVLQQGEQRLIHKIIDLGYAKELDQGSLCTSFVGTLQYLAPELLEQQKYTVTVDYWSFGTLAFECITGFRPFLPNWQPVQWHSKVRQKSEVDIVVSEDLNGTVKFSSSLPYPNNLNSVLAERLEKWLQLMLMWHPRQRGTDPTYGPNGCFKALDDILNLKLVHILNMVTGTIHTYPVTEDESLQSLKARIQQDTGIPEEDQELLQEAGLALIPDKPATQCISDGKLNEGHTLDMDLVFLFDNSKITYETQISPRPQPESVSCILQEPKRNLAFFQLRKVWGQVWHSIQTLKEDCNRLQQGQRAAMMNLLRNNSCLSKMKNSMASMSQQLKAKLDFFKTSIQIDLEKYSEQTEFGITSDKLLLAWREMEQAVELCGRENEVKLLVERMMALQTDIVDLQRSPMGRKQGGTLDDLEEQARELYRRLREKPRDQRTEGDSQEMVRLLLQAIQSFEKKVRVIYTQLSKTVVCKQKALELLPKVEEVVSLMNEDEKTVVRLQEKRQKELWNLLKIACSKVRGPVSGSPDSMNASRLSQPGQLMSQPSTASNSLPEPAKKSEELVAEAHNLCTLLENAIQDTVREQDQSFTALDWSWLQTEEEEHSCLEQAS
In short: (§1)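 OCI-Ly3, OCI-Ly10 and OCI-Ly19 cells stably coexpressing an IκB-Photinus fusion reporter and unmodified Renilla luciferase, in phenol red-free IMDM with 20% heparinized human plasma. Cells were exposed to compound at 37 °C, 5% CO2 for 2.5, 5 or 10 h, then pelleted, lysed and given dual luciferase substrates. Photinus/Renilla ratio and Renilla alone were normalized to the untreated control mean.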

[7] = target: T1, Inhibitor of nuclear factor kappa-B kinase subunit beta (Homo sapiens); assay: Inhibition of IKK-beta in human OCI-LY19 cells assessed as decrease in renilla values at 10 ug/ml after 10 hrs by IkB-photinus/Renilla assay; format: cell-based; in short: as §1
OCI-Ly3 [8] = assay: Induction of IkappaB in human OCI-LY3 cells assessed as fold increase in luciferase reporter gene at 11 uM; format: functional, cell-based
[9] = target: T1, Inhibitor of nuclear factor kappa-B kinase subunit beta (Homo sapiens); assay: Inhibition of IKK-beta in human OCI-LY10 cells assessed as decrease in renilla values at 2.5 to 10 ug/ml after 10 hrs by IkB-photinus/Renilla assay; format: cell-based; in short: as §1
[10] = target: T1, Inhibitor of nuclear factor kappa-B kinase subunit beta (Homo sapiens); assay: Inhibition of IKK-beta in human OCI-LY3 cells assessed as decrease in renilla values at 2.5 to 5 ug/ml after 10 hrs by IkB-photinus/Renilla assay; format: cell-based; details: 5 to 10 ug/ml, in the assay text read “at 5 to 10 ug/ml” for “at 2.5 to 5 ug/ml”; in short: as §1

| Structure (SMILES) | IC50 (KB) [nM] | IC50 (K562 [1]) [nM] | Activity (OCI-Ly3 [2]) | IC50 (K562 [3]) [nM] | Activity (OCI-Ly3 [4]) | Activity (OCI-Ly3 [5]) | inhibition [6] | inhibition [7] | Activity (OCI-Ly3 [8]) | inhibition [9] | inhibition [10] |
| --- | --- | --- | --- | --- | --- | --- | --- | --- | --- | --- | --- |
| O=C1C[C@@H]2/C(=C(O)\C=C\c3ccccc3)C(=O)C=C[C@@H]2O1 [CRYPTOCARYONE] | 1800 | 1800 | Active | 1800 | Dose-dependent effect | tde |  |  |  |  |  |
| O=C(/C=C/C[C@@H]1CC=CC(=O)O1)CCc1ccccc1 |  |  |  |  | Dose-dependent effect | tde | Active | inactive | Active | Active | Active |
